Experimental data: article PMC12376074 (Toxicology in vitro : an international journal published in …, 2019)
pIC50: −log10 of the molar value. Like-named read-outs stand apart in the source and are kept apart here.

How the values were obtained:
HepG2 cells [1] = test: MTT cell viability assay; assay type: cell-based, human; conditions: read-out: IC50 on cell growth
HepG2 cells [2] = test: Caspase-3/7 activity measurement; assay type: cell-based, human; conditions: 0.1 IC50, 0.5 IC50 and IC50, 48 h
cleaved caspase-3 = test: Western blot of cleaved caspase-3 in HepG2 cells; assay type: cell-based, human; conditions: 48 h
Bcl-2, Mcl-1, Bax = test: Western blot of Bcl-2 family proteins in HepG2 cells; assay type: cell-based, human; conditions: 48 h
[3] = system: phosphorylation of p38, JNK, and ERK1/2; test: Western blot of MAPK phosphorylation in HepG2 cells; assay type: cell-based, human; conditions: 48 h
[4] = MTT cell viability assay, CYP vector cells; assay type: cell-based; conditions: human, HepG2/CYP vector cells (empty-vector control), ADQ 1.56–50 μM
[5] = MTT cell viability assay, CYP1A1 cells; assay type: cell-based; conditions: human, HepG2 cells overexpressing CYP1A1
[6] = MTT cell viability assay, CYP1A2 cells; assay type: cell-based; conditions: human, HepG2 cells overexpressing CYP1A2
[7] = MTT cell viability assay, CYP1B1 cells; assay type: cell-based; conditions: human, HepG2 cells overexpressing human CYP1B1
[8] = MTT cell viability assay, CYP2C8 cells; assay type: cell-based; conditions: human, HepG2 cells overexpressing CYP2C8, IC50, CYP2C8 overexpressing cells, ADQ 1.56–50 μM
[9] = MTT cell viability assay, CYP2C19 cells; assay type: cell-based; conditions: human, HepG2 cells overexpressing CYP2C19
[10] = MTT cell viability assay, CYP3A4 cells; assay type: cell-based; conditions: human, HepG2 cells overexpressing CYP3A4, IC50, CYP3A4 overexpressing cells
[11] = MTT cell viability assay, CYP3A5 cells; assay type: cell-based; conditions: human, HepG2 cells overexpressing CYP3A5
HepG2 cells [12] = test: LDH release assay; assay type: cell-based, human; conditions: 48 h, concentrations above the 0.5 IC50
[13] = cited from earlier work
[14] = system: HepG2 cells overexpressing CYP3A4; test: Toxicity of CYP inhibitor to CYP3A4 cells; assay type: cell-based, human; conditions: 30 μM
CYP3A4 = test: Western blot of CYP3A4 expression; assay type: cell-based, human; conditions: 30 μM, CYP3A4 overexpressing cells, 48 h
Procedure, shortened: (§1)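 HepG2 cells overexpressing CYP2C8 or CYP3A4 were co-incubated 48 h with test compound, with or without 30 μM rifampicin or ketoconazole. RIPA lysates (protease inhibitors, 30 min on ice, 12,000g) were BCA-quantified, and 20–60 μg protein was run on 10% SDS-PAGE and blotted to PVDF. Blots were probed with goat polyclonal anti-CYP2C8 or mouse monoclonal anti-CYP3A4, detected by ECL, and quantified against β-actin.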

[15] = system: HepG2 cells overexpressing CYP2C8; test: Toxicity of CYP inhibitor to CYP2C8 cells; assay type: cell-based, human; conditions: 30 μM
CYP2C8 = test: Western blot of CYP2C8 expression; assay type: cell-based, human; conditions: 30 μM, CYP2C8 overexpressing cells, 48 h
Procedure, shortened: as §1

SMILES: CCN(CC)Cc1cc(Nc2ccnc3cc(Cl)ccc23)ccc1O [ADQ, Amodiaquine]
- pIC50 (HepG2 cells [1]; Homo sapiens, HepG2, 48 h): 4.76
- caspase-3/7 activity (HepG2 cells [2]): increased the activity of caspase-3/7 in a concentration-dependent manner
- expression level of cleaved caspase-3 (cleaved caspase-3): increase
- expression level of pro-apoptotic member Bax (Bcl-2, Mcl-1, Bax): increased
- expression levels of anti-apoptotic members Bcl-2 and Mcl-1 (Bcl-2, Mcl-1, Bax): decreased
- phosphorylation of p38, JNK, and ERK1/2 [3]: no change
- IC50 at 48 h [4]: 17.1 µM
- IC50 at 48 h [5]: 26.4 µM
- IC50 at 48 h [6]: 18.7 µM
- IC50 at 48 h [7]: 25.7 µM
- IC50 at 48 h [8]: 11.7 µM
- IC50 at 48 h [9]: 17.3 µM
- IC50 at 48 h ([10]; ADQ 1.56–50 μM): 14 µM
- IC50 at 48 h ([10]; ADQ 3.13–50 μM, no CYP inhibitor): 14.8 µM
- IC50 at 48 h [11]: 17.1 µM

SMILES: CCNCc1cc(Nc2ccnc3cc(Cl)ccc23)ccc1O [NADQ, N-desethylamodiaquine]
- pIC50 (HepG2 cells [1]; HepG2 cells, 1.56–50 μM, 48 h, MTT): 4.82
- LDH release relative to vehicle control (HepG2 cells [12]): > 4 fold
- caspase-3/7 activity (HepG2 cells [2]): increased the activity of caspase-3/7 in a concentration-dependent manner
- expression level of cleaved caspase-3 (cleaved caspase-3): increase
- expression level of pro-apoptotic member Bax (Bcl-2, Mcl-1, Bax): no change
- expression levels of anti-apoptotic members Bcl-2 and Mcl-1 (Bcl-2, Mcl-1, Bax): no change
- phosphorylation of p38, JNK, and ERK1/2 [3]: markedly increased
- half-life (t1/2) of NADQ relative to ADQ (longer) ([13]; after oral administration of ADQ, ref Laurent et al., 1993, Scarsi et al., 2014): 20- to 50 fold
- Cmax of NADQ in vivo relative to ADQ (higher) ([13]; in vivo, ref Lai et al., 2009): > 20 fold

SMILES: CC(=O)N1CCN(c2ccc(OCC3COC(Cn4ccnc4)(c4ccc(Cl)cc4Cl)O3)cc2)CC1 (stereo not shown) [ketoconazole]
- toxicity of the CYP inhibitor to cells [14]: not toxic
- expression level of CYP3A4 (CYP3A4): markedly reduced

SMILES: CO[C@H]1/C=C/O[C@@]2(C)Oc3c(C)c(O)c4c(O)c(c(/C=N/N5CCN(C)CC5)c(O)c4c3C2=O)NC(=O)/C(C)=C\C=C\[C@H](C)[C@H](O)[C@@H](C)[C@@H](O)[C@@H](C)[C@H](OC(C)=O)[C@@H]1C [rifampicin]
- toxicity of the CYP inhibitor to cells [15]: not toxic
- expression level of CYP2C8 (CYP2C8): markedly reduced
